Measured values as given in publication PMC3926093 (Biochemistry, 2013).

Target: LigAB (Sphingobium sp. SYK-6, UniProt P22635+P22636)
Assay: inhibition of PCA dioxygenation, O2 consumption, Clark-type electrode
Format: biochemical
Details: read-out: % inhibition ^b
Procedure, shortened: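 Anaerobically purified LigAB (His-tag removed) started the reaction at 3–7 nM final. Reactions ran in air-saturated 50 mM Tris pH 7.5 at 25 °C with 500 μM PCA plus 1 mM test compound, read by O2 consumption. Percent inhibition came from comparing rates with those of PCA-only assays run directly before and after.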

LigAB, sequence (P22635 whole entry): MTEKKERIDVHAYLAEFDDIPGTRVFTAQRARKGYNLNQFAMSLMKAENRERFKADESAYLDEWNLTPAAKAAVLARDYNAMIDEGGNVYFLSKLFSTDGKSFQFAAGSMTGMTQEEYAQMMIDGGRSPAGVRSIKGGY
LigAB, sequence (P22636 whole entry): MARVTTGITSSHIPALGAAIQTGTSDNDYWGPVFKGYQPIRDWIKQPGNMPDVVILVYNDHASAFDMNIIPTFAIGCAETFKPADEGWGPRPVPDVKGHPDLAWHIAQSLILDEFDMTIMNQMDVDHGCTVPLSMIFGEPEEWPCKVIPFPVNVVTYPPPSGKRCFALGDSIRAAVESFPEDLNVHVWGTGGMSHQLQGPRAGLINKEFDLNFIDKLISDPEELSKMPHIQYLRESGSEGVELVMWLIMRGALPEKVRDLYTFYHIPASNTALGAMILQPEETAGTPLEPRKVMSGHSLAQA

| inhibition at 1000 µM [%] | Structure (SMILES) |
| --- | --- |
| 28 | Cc1ccc(O)c(O)c1 [4-methylcatechol] |
| 31 | O=[N+]([O-])c1ccc(O)c(O)c1 [4-nitrocatechol] |
